# Screening data: PubChem, several laboratories
# Diaphorase act = compounds boosting diaphorase resazurin reduction – biochemical, uHTS, resorufin fluorescence, counter-screen for diaphorase-coupled primary assays, primary screen | activation factor at 20 µM | Diaphorase/resazurin coupled assay, 16 min; active compounds read high; 1 = vehicle wells, 0 = NADH-free wells | hit rate 0.005% among 190,000;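 active = diaphorase activity raised at least twofold by the compound at 20 µM; inactive = activation factor below 2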
#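 Material: purified diaphorase enzyme from Clostridium kluyveri; Also added: 0.114 mM NADH and 0.1 mM resazurin, final amounts; Doses: single compound dose of 20 µM, 1% DMSO final; Times: 16 min enzyme reaction, ambient temperature; Detection: resorufin fluorescence, excitation 544 nm, emission 590 nm; Measure: increased resorufin signal from activators or reducing compounds.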
# WT yeast gro inh = growth inhibition of WT strain, primary screen, mitochondrial fusion inhibitor project, WT and mutant strains, chemical genetic; AID 1362, 2008; inhibition, % at 10 µM; hit rate 2.1% among 190,000; mitochondrial fusion phenotypic screen; in the data active = inhibition above about 58%; tested in S. cerevisiae
# Diaph inh CS = diaphorase inhibitors and chemical oxidizers, primary screen, counter-screen for diaphorase-coupled primary assays, biochemical, uHTS, resorufin fluorescence. inhibition, % at 20 µM. diaphorase resazurin-to-resorufin fluorescence, NADH, 16 min; bacterial (C. kluyveri) enzyme, not human. hit rate 0.69% among 190,000. AID 1217, 2008;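 active = primary screen inhibition at 20 µM above a set limit, cut at about 50% in these data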;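 note: plate controls were DMSO with full reaction for no effect and wells lacking NADH for full effect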
#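 controls = No-NADH positive control and DMSO neutral control | system = Clostridium kluyveri diaphorase enzyme | timing = reaction incubation of 16 min at room temperature | signal = resorufin fluorescence 544/590 nm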
# Lmaj promast = Leishmania major promastigote growth inhibition, primary screen; inhibition, % at 10 µM; hit rate 9% among 200,000; Leishmania major promastigotes, resazurin fluorescence viability;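 note: promastigotes grown with compound for 44 hours at 28 °C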
# G6PDH CS = L. mesenteroides G6PDH inhibitors, counter-screen for G6PDH-coupled screening assays, biochemical, Leuconostoc mesenteroides enzyme; inhibition, % at 5 µM; hit rate 0.12% among 200,000; glucose-6-phosphate dehydrogenase [Leuconostoc mesenteroides]; Purified L. mesenteroides G6PDH, diaphorase/resazurin coupled fluorescence, 45 min
# * marks the source's active call; other numbers are inactive results; . = no result given. Most compounds without a hit are left out; they make up all but 11% or so of the library. Cut-off read from the data, not from the text of the source, unless noted: active = inhibition above about 50%; inactive = the rest.
SMILES,Diaphorase act,WT yeast gro inh,Diaph inh CS,Lmaj promast,G6PDH CS
O=C(O)c1ccc(NS(=O)(=O)c2cccc3cccnc23)cc1,0.9,18,8,-12,2
Cc1cccc(-c2cc(C(=O)NCc3ccccn3)c3ccccc3n2)c1,0.9,1,5,6,14
O=C(Nc1ncc(Cc2ccccc2Cl)s1)C1=NCCN1,0.9,73*,13,73*,3
CC(C)C(C(=O)NCc1ccco1)N(C(=O)CNS(=O)(=O)c1ccccc1)c1ccccc1 (configuration not stated),1,-11,0,17,1
Nc1c(N(C(=O)Nc2ccc(Cl)c(Cl)c2)C2CCCC2)c(=O)[nH]c(=O)n1Cc1ccccc1,1,-11,5,-2,-4
COc1ccc(CSCCNC(=S)Nc2ccccc2)cc1Cl,0.9,77*,15,11,-2
Cc1onc(-c2ccccc2)c1C(=O)Nc1ccccc1N1CCOCC1,0.8,5,23,69*,32
Cc1nn(-c2ccccc2)c(Oc2ccccc2)c1C=O,1,-3,2,-3,-4
CCOC(=O)C(C(=O)Nc1ccc(C)cc1)C1CCCCC1 (configuration not stated),0.8,5,15,3,7
O=C(CSCc1cccc(Cl)c1)Nc1ccccc1-c1ccccc1,0.8,64*,23,87*,-5
CCCCc1ccc(NC(=S)NCc2cccs2)cc1,0.8,8,23,16,0
N#C/C(=C\c1ccc(OC(=O)c2ccc(Cl)s2)cc1)c1nc2ccccc2[nH]1,0.8,6,20,7,4
O=[N+]([O-])c1ccc(C2Oc3ccccc3C3CC(c4ccccc4)=NN32)s1 (configuration not stated),0.7,96,30,99*,16
O=C(Nc1ccc(CN2CCOCC2)cc1)c1ccc(-c2cc(Cl)ccc2Cl)o1,0.8,54,16,99*,3
O=C1CCCc2ccccc2N1,1,10,-2,4,1
COc1cc(/C=N/NC(=O)CN2CCOCC2)ccc1OCc1ccccc1,0.9,-5,6,-3,18
O=C(NCCN1CCOCC1)c1cnn2c(-c3ccccc3)cc(-c3ccccc3)nc12,0.8,-14,17,99*,-8
COc1ccc2c(c1)Sc1ccccc1N2,0.7,-5,32,100*,-4
Cc1nc(NCCc2ccccc2)c(C#N)c(C)c1[N+](=O)[O-],0.9,12,12,25,9
CCCCC(c1nnnn1Cc1ccco1)N1CCN(c2nc3ccccc3s2)CC1 (configuration not stated),0.8,13,22,97*,3
CC1CCN(CC(O)COC2CC(C)CCC2C(C)C)CC1 (configuration not stated),1,6,2,90*,7
Cc1ccc(CNC(=O)C2CCCN(c3nn4c(=O)cc(C)nc4s3)C2)cc1 (configuration not stated),0.9,-14,9,-6,2
COc1ccc(C(=O)N2CCCN(C)CC2)cc1S(=O)(=O)N1CCCc2ccccc21,1.1,-10,-13,55*,9
CN(Cc1cnn(-c2ccc(F)cc2)c1)Cc1nc(Cc2ccccc2)no1,1,3,4,-4,12
c1coc(C2=Nc3cccc4cccc(c34)N2)c1,0.4,15,60*,37,46
SMILES,Diaphorase act,WT yeast gro inh,Diaph inh CS,Lmaj promast,G6PDH CS
CCC(C)n1c(SCC(=O)Nc2cc(C(C)(C)C)nn2-c2ccccc2)nc2ccccc2c1=O (configuration not stated),0.9,49,14,42,3
O=c1c2c3c(sc2n(CCN2CCCC2)c(=O)n1Cc1ccco1)CCCCC3,1.1,-3,-10,87*,-13
COc1ccccc1NC(=S)N(CCCN1CCOCC1)Cc1cccs1,1.1,15,-11,35,4
Cc1csc(NC(=O)c2ccc(S(=O)(=O)N(C)c3ccccc3)cc2)n1,0.8,7,20,98*,5
CCOc1cc(/C=N/NC(=O)COc2ccccc2C)ccc1OC(=O)c1cccs1,0.9,65*,11,-3,4
Cc1cc(NC(=O)CN2CCOCC2)n(-c2nc3ccccc3s2)n1,0.8,5,18,9,-2
C=CCn1c(O)c(C2=c3ccccc3=NC2=O)sc1=Nc1ccc(O)cc1,.,94*,.,.,.
Cc1onc(-c2ccccc2Cl)c1C(=O)N1CCN(c2nc3ccccc3s2)CC1,1,10,1,51*,4
CCOC(=O)N1CCC(N2CCN(Cc3ccccc3)C(CCO)C2)CC1 (configuration not stated),1,-3,-3,50*,4
CCOc1ccc(CCNC(=O)CSc2cc(=O)n(CC)c3ccccc23)cc1OCC,0.9,-3,6,3,-8
CCOc1ccc(OCC)c(-c2c(=O)n(OCc3ccccc3Br)c3ccccc3[n+]2[O-])c1,0.9,11,7,71*,5
c1ccc(-c2csc3ncnc(N4CCOCC4)c23)cc1,.,5,.,15,9
CC(Oc1ccc(Cl)cc1Cl)c1nc(-c2ccc(NC(=O)c3ccccn3)cc2)no1 (configuration not stated),0.9,18,8,0,-8
CC1CN(Cc2ccccc2Cl)CC(C)O1 (configuration not stated),0.9,-4,13,-3,6
CCN1CCN(CC(O)COc2ccc3c(c2)CCC3)CC1 (configuration not stated),1,4,4,84*,7
CN(C)S(=O)(=O)c1cccc(NC(=O)COC(=O)CCc2nc3ccccc3s2)c1,0.7,-9,27,-5,0
COc1ccc(C2(O)CCN(CC(=O)Nc3nccs3)CC2)c(OC)c1,1,-6,0,88*,17
CCSCc1nc2ccccn2c1Br,1,-6,1,6,4
CCN(N=Nc1cccc([N+](=O)[O-])c1)c1cccc([N+](=O)[O-])c1,0.9,22,13,-4,6
CC1CCCC(NC(=O)CSc2ccc(F)cc2)C1C (configuration not stated),1,-9,3,-2,15
CCCOc1ccc(S(=O)(=O)NCCN2CCOCC2)c2ccccc12,0.9,5,15,66*,12
COc1ccc(CCNC(=O)CSc2nc3[nH]ncc3c(=O)n2-c2ccc(C)c(Cl)c2)cc1OC,0.8,15,23,24,6
